The values that follow come from ChEMBL document CHEMBL1240462, “Synthesis and pharmacological evaluation of new methyloxiranylmethoxyxanthone analogues” (Eur J Med Chem, 2010).

As a reminder, the IC50 is the concentration that inhibits the measured activity by half. High values mean weaker potency in that assay, low ones greater potency in that assay. Usually inhibition stands for the change of the read-out against control, counted positive when it falls.

Counter-ions that a name gives are not always drawn. Activity calls are given as the source filed them. The rule behind the calls is not given here.

Assay [1] relates to MCF7. As to the kind of experiment: Cytotoxicity against human MCF7 cells after 4 days by MTT assay. In kind it is functional, cell-based. The conditions noted are these: MCF7, 96 h. Summed up:
(§1)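 Cells seeded at 2-4 × 10^4 per well and attached overnight in medium with 10% FBS, 5% CO₂, 37 °C. Medium replaced on day 1 with graded compound concentrations. On day 4, MTT added (0.5 mg/mL final) for 4 h, formazan dissolved in DMSO, absorbance read at 570 nm. IC50 from four-parameter logistic fit; mean ± SD of three experiments in triplicate.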

The subject of assay [2] is HCT-116. Briefly: Cytotoxicity against human HCT116 cells after 4 days by MTT assay. The format is functional, cell-based. The conditions noted are these: HCT-116, 96 h. Summed up:
as §1
On the technique in general: Tetrazolium dyes change colour on reduction, which living cells bring about.

The test system of assay [3] is HeLa. Briefly: Cytotoxicity against human HeLa cells after 4 days by MTT assay. In kind it is functional, cell-based. The conditions noted are these: 96 h. A digest of the protocol: as §1
For assay [4], the system named is MDA-MB-231. Briefly: Cytotoxicity against human MDA-MB-231 cells after 4 days by MTT assay. In kind it is functional, cell-based. The note with it: MDA-MB-231, 96 h. A digest of the protocol:
as §1

Assay [5] deals with DU-145. Briefly: Cytotoxicity against human DU145 cells after 4 days by MTT assay. The format is functional, cell-based. The note with it: DU-145, 96 h. A digest of the protocol: as §1
Assay [6] concerns the target DNA topoisomerase 2-alpha (Homo sapiens) (UniProt P11388). Briefly: Inhibition of human topoisomerase 2alpha-mediated relaxation of supercoiled pBR322 DNA at 20 uM after 30 mins by agarose gel electrophoresis.
For assay [7] the target is unchanged. Briefly: Inhibition of human topoisomerase 2alpha-mediated relaxation of supercoiled pBR322 DNA at 100 uM after 30 mins by agarose gel electrophoresis.
Assay [8] concerns Nucleic Acid. Briefly: Binding affinity to Escherichia coli linearized pBR322 DNA at 100 uM after 2 hrs by agarose gel electrophoresis. The format is nucleic-acid assay. Summed up:
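DNA cross-linking: 0.5 µg EcoRI-linearized, ethanol-precipitated pBR322 incubated with compound (100 μM) for 2 h at RT in 10 mM Tris-HCl, 1 mM EDTA, pH 8.0. Run on denaturing 1.2% alkaline agarose (50 mM NaOH, 1 mM EDTA running buffer), then neutralized 1 h in 100 mM Tris, 150 mM NaCl, pH 7.6.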

Assay [9] has as its system HeLa. As to the kind of experiment: Ratio of compound IC50 to adriamycin IC50 for human HeLa cells. In kind it is functional.
The subject of assay [10] is MCF7. Briefly: Ratio of compound IC50 to adriamycin IC50 for human MCF7 cells. In kind it is functional.
Assay [11] has as its system DU-145. Briefly: Ratio of compound IC50 to adriamycin IC50 for human DU145 cells. In kind it is functional.
In assay [12] the test system is HCT-116. Briefly: Ratio of compound IC50 to adriamycin IC50 for human HCT116 cells. In kind it is functional.

Sequence of DNA topoisomerase 2-alpha (Homo sapiens) (P11388 whole entry): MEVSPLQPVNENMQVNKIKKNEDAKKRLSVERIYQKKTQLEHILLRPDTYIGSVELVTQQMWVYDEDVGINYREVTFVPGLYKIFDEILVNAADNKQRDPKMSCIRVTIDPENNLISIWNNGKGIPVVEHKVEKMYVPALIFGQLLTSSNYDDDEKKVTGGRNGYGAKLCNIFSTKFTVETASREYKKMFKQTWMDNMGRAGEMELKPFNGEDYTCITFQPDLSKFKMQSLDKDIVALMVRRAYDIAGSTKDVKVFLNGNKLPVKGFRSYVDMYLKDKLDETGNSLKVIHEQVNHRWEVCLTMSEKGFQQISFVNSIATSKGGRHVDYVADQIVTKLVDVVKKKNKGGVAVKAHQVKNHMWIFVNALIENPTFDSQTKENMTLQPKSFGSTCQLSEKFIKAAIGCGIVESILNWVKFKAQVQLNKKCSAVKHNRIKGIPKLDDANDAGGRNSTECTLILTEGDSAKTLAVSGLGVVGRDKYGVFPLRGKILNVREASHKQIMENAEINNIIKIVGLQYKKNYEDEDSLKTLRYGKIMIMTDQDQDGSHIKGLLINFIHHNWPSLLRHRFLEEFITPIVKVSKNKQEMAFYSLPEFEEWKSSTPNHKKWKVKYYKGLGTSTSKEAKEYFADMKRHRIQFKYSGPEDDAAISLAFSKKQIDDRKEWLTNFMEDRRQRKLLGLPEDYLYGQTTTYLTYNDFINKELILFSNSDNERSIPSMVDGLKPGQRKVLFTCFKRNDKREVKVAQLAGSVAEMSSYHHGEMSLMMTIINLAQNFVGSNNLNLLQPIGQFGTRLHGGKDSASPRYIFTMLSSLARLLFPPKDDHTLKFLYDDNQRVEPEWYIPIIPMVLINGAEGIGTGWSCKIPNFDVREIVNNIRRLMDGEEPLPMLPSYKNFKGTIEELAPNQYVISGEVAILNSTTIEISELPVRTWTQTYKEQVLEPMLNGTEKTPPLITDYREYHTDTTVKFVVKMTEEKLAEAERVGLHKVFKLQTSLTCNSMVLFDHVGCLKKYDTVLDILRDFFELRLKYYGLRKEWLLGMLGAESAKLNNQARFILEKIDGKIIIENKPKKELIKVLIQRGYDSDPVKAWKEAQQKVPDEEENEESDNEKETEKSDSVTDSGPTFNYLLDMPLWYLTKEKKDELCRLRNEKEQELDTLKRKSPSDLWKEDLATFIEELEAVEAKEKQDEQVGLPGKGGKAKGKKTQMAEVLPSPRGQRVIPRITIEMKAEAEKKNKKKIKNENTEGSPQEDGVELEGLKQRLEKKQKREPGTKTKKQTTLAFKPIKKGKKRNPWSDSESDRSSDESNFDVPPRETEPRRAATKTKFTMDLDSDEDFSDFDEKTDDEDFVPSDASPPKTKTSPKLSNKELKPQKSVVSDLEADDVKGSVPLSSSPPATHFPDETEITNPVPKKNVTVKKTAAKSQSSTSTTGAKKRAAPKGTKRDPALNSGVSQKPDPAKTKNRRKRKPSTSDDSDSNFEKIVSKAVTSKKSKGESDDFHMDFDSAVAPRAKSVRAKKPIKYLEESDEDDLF

For the compound `CC[C@@]1(O)C(=O)OCc2c1cc1n(c2=O)Cc2cc3ccccc3nc2-1` [CAMPTOTHECIN], the IC50 in assay [1] was determined as 14.2 µM; in [2] it was 2.3 µM; in [3] it was 1.1 µM.
Turning to `COc1cccc2c1C(=O)c1c(O)c3c(c(O)c1C2=O)C[C@@](O)(C(=O)CO)C[C@@H]3O[C@H]1C[C@H](N)[C@H](O)[C@H](C)O1` [DOXORUBICIN HYDROCHLORIDE], the values for the IC50 in assay [2], in assay [4] and in [5] were 4 µM, 4.4 µM and 1.4 µM, respectively.
Consider `COc1cccc2c(=O)c3c(O)cc(OCC(C)(O)CCl)cc3oc12` (centres undefined), for which the IC50 in assay [1] came to 88.4 µM; in assay [2], 15.8 µM; in assay [4], 15.4 µM; in assay [3], 68.2 µM; in [5], 7.2 µM. Further, the inhibition in assay [6] was determined as 41%; in assay [7] it was 85%.
For the compound `COc1cccc2c(=O)c3c(OC)cc(OCC(O)CCl)cc3oc12` (centres undefined), the IC50 was 51.7 µM in [1]; 16.4 µM in assay [2]; 56 µM in assay [4]; 59.5 µM in assay [3]; 15.3 µM in assay [5]. The inhibition in assay [6] worked out at 2%; in assay [7], 83%.
In the case of `COc1cccc2c(=O)c3c(OCC4CO4)cc(OCC4CO4)cc3oc12` (centres undefined), the result in assay [8] was Active. Further, the IC50 in assay [1] came out at 9.9 µM; in assay [2], 2 µM; in assay [4] it was 5.4 µM; in [3], 4.7 µM; in [5], 2.4 µM. Also, the results for the inhibition in assay [6] and in assay [7] were 9% and 71%, respectively.
`COc1cccc2c(=O)c3c(OCC(O)CCl)cc(OCC4CO4)cc3oc12` (centres undefined): the IC50 worked out at 69 µM in assay [1]; 9.9 µM in assay [2]; 18.9 µM in [4]; 41.7 µM in assay [3]; 3.9 µM in [5]. The inhibition worked out at 27% in assay [6] and 65% in assay [7].
Regarding `COc1cccc2c(=O)c3c(OCC4(C)CO4)cc(OCC4(C)CO4)cc3oc12` (centres undefined), the outcome in assay [8] was Active. The IC50 was 2.5 µM in [1]; 0.8 µM in assay [2]; 5.1 µM in assay [4]; 1.5 µM in [3]; 0.9 µM in assay [5]. Moreover, the inhibition in assay [6] came out at 15%; in assay [7], 48%. Besides, the “Ratio IC50” value in assay [9], in [10], in assay [11] and in [12] was 2 throughout.
Regarding `COc1cc([C@@H]2c3cc4c(cc3[C@@H](O[C@@H]3O[C@@H]5CO[C@@H](C)O[C@H]5[C@H](O)[C@H]3O)[C@H]3COC(=O)[C@H]23)OCO4)cc(OC)c1O` [ETOPOSIDE], the IC50 in assay [1] is 17.5 µM; in [2] it was 11.9 µM; in [5], 13.8 µM.
For the compound `COc1cccc2c(=O)c3c(OC)cc(OCC4CO4)cc3oc12` (centres undefined), the IC50 in assay [1] stood at 8 µM; in [2], 1.5 µM; in assay [4], 3.8 µM; in assay [3] it was 6.2 µM; in assay [5] it was 0.8 µM. Besides, the inhibition in assay [6] is 0%; in [7] it was 4%. In addition, the “Ratio IC50” value in assay [9], in assay [10], in assay [11] and in [12] was 2 throughout.
For the compound `COc1cc(OCC(O)CCl)cc2oc3ccccc3c(=O)c12` (centres undefined), the half-maximal inhibitory concentration (IC50) in [1] is greater than 100 µM; in assay [2], 21.6 µM; in [4] it was greater than 100 µM; in [3] it was greater than 100 µM; in [5] it was 40.1 µM. Besides, the figures for the inhibition in assay [6] and in [7] were 1% and 33%, respectively.
In the case of `COc1cc(OCC2CO2)cc2oc3ccccc3c(=O)c12` (centres undefined), the IC50 amounted to 14 µM in [1]; 6.6 µM in assay [2]; 10.9 µM in assay [4]; 10.5 µM in [3]; 1.5 µM in assay [5]. Further, the inhibition was 5% in assay [6] and 51% in [7].
Turning to `COc1cccc2c(=O)c3c(O)cc(OCC4(C)CO4)cc3oc12` (centres undefined), the IC50 in assay [1] was greater than 100 µM; in assay [2], 69.1 µM; in assay [4], greater than 100 µM; in assay [3], greater than 100 µM; in [5], greater than 100 µM. Further, the results for the inhibition in [6] and in assay [7] were 3% and 23%, respectively.
As for `CC1(COc2cc(O)c3c(=O)c4ccccc4oc3c2)CO1` (centres undefined), the IC50 in [1] amounted to 15 µM; in [2], 12.1 µM; in assay [4], 41.7 µM; in assay [3], 14.3 µM; in assay [5], 18.9 µM. Further, the inhibition in [6] was 11%; in [7], 25%.
Consider `CC(O)(CCl)COc1cc(O)c2c(=O)c3ccccc3oc2c1` (centres undefined), for which the IC50 was greater than 100 µM in assay [1]; 47.1 µM in [2]; greater than 100 µM in assay [4]; greater than 100 µM in [3]; greater than 100 µM in assay [5]. For the same compound, the inhibition was 20% in [6] and 52% in [7].
Take `CC1(COc2cc(OCC3(C)CO3)c3c(=O)c4ccccc4oc3c2)CO1` (centres undefined): the outcome in assay [8] was Active. In addition, the IC50 in assay [1] was found to be 15.2 µM; in assay [2], 2.6 µM; in assay [4], 68.2 µM; in [3], 15.8 µM; in assay [5], 3.9 µM. Moreover, the inhibition in assay [6] came out at 24%; in assay [7], 41%.
